Measured values taken from ChEMBL document CHEMBL1143864, “Design and synthesis of potent antileishmanial cycloalkylidene-substituted ether phospholipid derivatives” (J Med Chem, 2008).

Experiments:
[1] = test system: Leishmania infantum; experiment: Antileishmanial activity against Leishmania infantum MHOM/TN/80/IPT1/LEM235 intracellular amastigotes; format: functional, organism-based
In short: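 THP-1 cells differentiated with retinoic acid for 3 days, infected with L. infantum promastigotes (1:4, 37 °C, 5% CO2) overnight. Free parasites removed on Histopaque 1077. Infected cells at 4 × 10^5 cells/mL mixed 1:1 with compound, 72 h at 37 °C/5% CO2. Percent infected cells counted by Giemsa microscopy; IC50 as for promastigotes.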

[2] = test system: THP-1; experiment: Cytotoxicity against human THP1 cells after 72 hrs; format: cell-based; details: THP-1, 72 h
[3] = Toxicity in human erythrocytes assessed as hemolysis at 100 uM; format: cell-based, Erythrocyte; details: read-out: Activity
In short: (§1)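 Washed erythrocytes from EDTA blood of healthy volunteers mixed 1:1 with compound in PBS (100 to 6.25 µM), 1 h at 37 °C. After centrifugation, supernatant absorbance read at 550 nm (reference 625 nm). Hemolysis % = (A − A0)/(Amax − A0) × 100, with PBS background and water as 100% lysis.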

[4] = test system: Leishmania donovani; experiment: Antileishmanial activity against Leishmania donovani MHOM/IN/80/DD8/LEM703 promastigotes
[5] = test system: Leishmania infantum; experiment: Antileishmanial activity against Leishmania infantum MHOM/TN/80/IPT1/LEM235 promastigotes; format: functional, organism-based
In short: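 Promastigotes grown in RPMI 1640 with 10% FCS, L-glutamine and antibiotics at 26 °C. Compounds, 65 mM stock in DMSO/ethanol 50/50, diluted 5-fold in medium (100 to 0.8 µM). Culture at 2 × 10^6 cells/mL mixed 1:1 with compound, 72 h at 26 °C. PI/SYBR-14 live/dead staining, flow cytometry, ≥10 000 cells; IC50 per Hills et al.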

[6] = Toxicity in human erythrocytes assessed as hemolysis at 500 uM; format: cell-based, Erythrocyte; details: read-out: Activity
[7] = Toxicity in human erythrocytes assessed as hemolysis; format: cell-based, Erythrocyte; in short: as §1
[8] = test system: THP-1; experiment: Cytotoxicity against human THP1 cells at 50 uM after 72 hrs; format: cell-based; details: thp-1, 72 h
In short: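 THP-1 monocytes in RPMI 1640/10% FCS at 1 × 10^6 cells/mL incubated 72 h with compound (50 to 1.56 µM). Dual PI/SYBR-14 staining; alive/dead ratio by flow cytometry, excitation 488 nm, read at 545 and 645 nm. At least 10 000 cells per sample, each staining experiment repeated thrice.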

[9] = Half life in human; format: ADME, organism-based; details: in vivo

SMILES: C[N+]1(CCOP(=O)([O-])OCCCCC=C2CCCCCCCCCCCCCC2)CCOCC1
- IC50 [1]: 4.4 µM
- IC50 [2]: 372 µM
- hemolysis at 100 µM [3]: 45.4%
- IC50 [4]: 1.94 µM
- IC50 [5]: 1.8 µM
- hemolysis at 500 µM [6]: 88.3%
- HC50 [7]: > 100 µM

SMILES: C[N+]1(CCOP(=O)([O-])OCCCCCC2CCCCCCCCCCCCCC2)CCOCC1
- IC50 [1]: 0.4 µM
- IC50 [2]: 244 µM
- hemolysis at 100 µM [3]: 34.8%
- IC50 [4]: 1 µM
- IC50 [5]: 1.9 µM
- hemolysis at 500 µM [6]: 81.1%
- HC50 [7]: > 100 µM

SMILES: CCCCCCCCCCCCCCCCOP(=O)([O-])O[C@@H]1CCC[C@H]1[N+](C)(C)C (relative stereo)
- IC50 [1]: 3.3 µM
- IC50 [2]: 34.1 µM
- hemolysis at 100 µM [3]: 100%
- IC50 [4]: 54.3 µM
- IC50 [5]: > 100 µM
- hemolysis at 500 µM [6]: 100%
- HC50 [7]: 43.1 µM

SMILES: C[N+](C)(C)[C@@H]1CCC[C@H]1OP(=O)([O-])OCCCCCCCCCCC=C1CCCCC1 (relative stereo)
- IC50 [1]: 1.1 µM
- IC50 [2]: 30.7 µM
- hemolysis at 100 µM [3]: 66.4%
- IC50 [4]: 8.6 µM
- IC50 [5]: > 100 µM
- hemolysis at 500 µM [6]: 100%
- HC50 [7]: 76.3 µM

SMILES: C[N+](C)(C)CCOP(=O)([O-])OCCCCCC1CCCCCCCCC1
- IC50 [1]: 2.2 µM
- IC50 [2]: 363 µM
- hemolysis at 100 µM [3]: 1.7%
- IC50 [4]: < 3.13 µM
- IC50 [5]: 21.7 µM
- hemolysis at 500 µM [6]: 100%
- HC50 [7]: > 100 µM

SMILES: C[N+]1(CCOP(=O)([O-])OCCCCCCCCCCC=C2CCCCCCCCCCCCCC2)CCOCC1
- IC50 [1]: 0.9 µM
- IC50 [2]: 36.2 µM
- hemolysis at 100 µM [3]: 16.9%
- IC50 [4]: 41.5 µM
- IC50 [5]: 50.2 µM
- hemolysis at 500 µM [6]: 100%
- HC50 [7]: > 100 µM

SMILES: CCCCCCCCCCCCCCCCOP(=O)([O-])OCC[N+](C)(C)C [MILTEFOSINE]
- IC50 [1]: 6.7 µM
- IC50 [2]: 28.6 µM
- hemolysis at 100 µM [3]: 96.1%
- Activity [8]: Toxic
- IC50 [4]: 8.7 µM
- IC50 [5]: 23.9 µM
- hemolysis at 500 µM [6]: 100%
- half-life [9]: 100 h

SMILES: C[N+](C)(C)CCOP(=O)([O-])OCCCCCCCCCCC=C1CCCCCCCCC1
- IC50 [1]: 0.11 µM
- IC50 [2]: 37.9 µM
- hemolysis at 100 µM [3]: 25.5%
- IC50 [4]: 1 µM
- IC50 [5]: 2.9 µM
- hemolysis at 500 µM [6]: 43%
- HC50 [7]: > 100 µM

SMILES: C[N+]1(CCOP(=O)([O-])OCCCCC=C2CCCCCCCCCCCCCC2)CCCCC1
- IC50 [1]: 4.1 µM
- IC50 [2]: 272 µM
- hemolysis at 100 µM [3]: 71.6%
- IC50 [4]: 2 µM
- IC50 [5]: 1.7 µM
- hemolysis at 500 µM [6]: 100%
- HC50 [7]: 68.4 µM

SMILES: C[N+](C)(C)CC#CCOP(=O)([O-])OCCCCCCCCCCC=C1C2CC3CC(C2)CC1C3
- IC50 [1]: 5.2 µM
- IC50 [2]: 75 µM
- IC50 [4]: 41.1 µM
- IC50 [5]: 44.3 µM
- hemolysis at 500 µM [6]: 100%
- HC50 [7]: 100 µM

SMILES: C[N+]1(CCOP(=O)([O-])OCCCCCC2CCCCCCCCCCCCCC2)CCCCC1
- IC50 [1]: 1 µM
- IC50 [2]: 333 µM
- hemolysis at 100 µM [3]: 28.7%
- IC50 [4]: 1 µM
- IC50 [5]: 2.8 µM
- hemolysis at 500 µM [6]: 80.8%
- HC50 [7]: > 100 µM

SMILES: C[N+](C)(C)[C@H]1CCC[C@@H]1OP(=O)([O-])OCCCCC=C1CCCCCCCCCCCCCC1 (relative stereo)
- IC50 [1]: 0.2 µM
- IC50 [2]: 75.4 µM
- hemolysis at 100 µM [3]: 80.5%
- IC50 [4]: < 3.1 µM
- IC50 [5]: < 3.1 µM
- hemolysis at 500 µM [6]: 100%
- HC50 [7]: 44.3 µM

SMILES: C[N+](C)(C)[C@@H]1CCC[C@H]1OP(=O)([O-])OCCCCCCCCCCC=C1C2CC3CC(C2)CC1C3 (relative stereo)
- IC50 [1]: 0.3 µM
- IC50 [2]: 75 µM
- hemolysis at 100 µM [3]: 30.8%
- IC50 [4]: 3.9 µM
- IC50 [5]: 38 µM
- hemolysis at 500 µM [6]: 100%
- HC50 [7]: > 100 µM

SMILES: CCCCCCCCCCCCCCCCOP(=O)([O-])O[C@@H]1CCCC[C@H]1[N+](C)(C)C (relative stereo)
- IC50 [1]: 1.7 µM
- IC50 [2]: 21.3 µM
- hemolysis at 100 µM [3]: 20.4%
- IC50 [4]: 71.9 µM
- IC50 [5]: > 100 µM
- hemolysis at 500 µM [6]: 55.4%
- HC50 [7]: > 100 µM

SMILES: C[N+]1(CCOP(=O)([O-])OCCCCCCCCCCC=C2CCCCCCCCCCCCCC2)CCCCC1
- IC50 [1]: 3.6 µM
- IC50 [2]: 72.6 µM
- hemolysis at 100 µM [3]: 36%
- IC50 [4]: 65.9 µM
- IC50 [5]: 84.5 µM
- hemolysis at 500 µM [6]: 51.4%
- HC50 [7]: > 100 µM

SMILES: C[N+](C)(C)[C@@H]1CCCC[C@H]1OP(=O)([O-])OCCCCCCCCCCC=C1C2CC3CC(C2)CC1C3 (relative stereo)
- IC50 [1]: 0.8 µM
- IC50 [2]: 39.7 µM
- hemolysis at 100 µM [3]: 66.8%
- IC50 [4]: 16.6 µM
- IC50 [5]: > 100 µM
- hemolysis at 500 µM [6]: 100%
- HC50 [7]: 66.6 µM

SMILES: C[N+](C)(C)[C@H]1CCCC[C@@H]1OP(=O)([O-])OCCCCC=C1CCCCCCCCCCCCCC1 (relative stereo)
- IC50 [1]: 1.6 µM
- IC50 [2]: 88.5 µM
- hemolysis at 100 µM [3]: 60.7%
- IC50 [4]: 6 µM
- IC50 [5]: > 100 µM
- hemolysis at 500 µM [6]: 100%
- HC50 [7]: 76.7 µM

SMILES: C[N+](C)(C)CCOP(=O)([O-])OCCCCCC1CCCCCCCCCCCCCC1
- IC50 [1]: 0.7 µM
- IC50 [2]: > 500 µM
- hemolysis at 100 µM [3]: 8.7%
- Activity [8]: Non-toxic
- IC50 [4]: 0.9 µM
- IC50 [5]: 1.4 µM
- hemolysis at 500 µM [6]: 100%
- HC50 [7]: > 100 µM

SMILES: C[N+](C)(C)CCOP(=O)([O-])OCCCCC=C1CCCCCCCCC1
- IC50 [1]: 3.3 µM
- IC50 [2]: 349 µM
- hemolysis at 100 µM [3]: 2.1%
- IC50 [4]: < 3.2 µM
- IC50 [5]: 76.8 µM
- hemolysis at 500 µM [6]: 41.8%
- HC50 [7]: > 100 µM

SMILES: C[N+](C)(C)CCOP(=O)([O-])OCCCCC=C1CCCCCCCCCCCCCC1
- IC50 [1]: 3.8 µM
- IC50 [2]: 154 µM
- hemolysis at 100 µM [3]: 38%
- IC50 [4]: 2.3 µM
- IC50 [5]: 2.2 µM
- hemolysis at 500 µM [6]: 57.4%
- HC50 [7]: > 100 µM

SMILES: C[N+]1(C)C2CCC1CC(=CCOP(=O)([O-])OCCCCCCCCCCC=C1C3CC4CC(C3)CC1C4)C2
- IC50 [1]: 9.1 µM
- IC50 [2]: 147 µM
- hemolysis at 100 µM [3]: 82.3%
- IC50 [4]: 41.6 µM
- IC50 [5]: > 100 µM
- hemolysis at 500 µM [6]: 100%
- HC50 [7]: 61.3 µM

SMILES: C[N+](C)(C)[C@@H]1CCCC[C@H]1OP(=O)([O-])OCCCCCCCCCCC=C1CCCCC1 (relative stereo)
- IC50 [1]: 1.1 µM
- IC50 [2]: 28.7 µM
- hemolysis at 100 µM [3]: 81.6%
- IC50 [4]: 16.1 µM
- IC50 [5]: > 100 µM
- hemolysis at 500 µM [6]: 100%
- HC50 [7]: 59.8 µM

SMILES: C[N+](C)(C)CCOP(=O)([O-])OCCCCCCCCCCC=C1CCCCCCCCCCCCCC1
- IC50 [1]: 0.75 µM
- IC50 [2]: 37.7 µM
- hemolysis at 100 µM [3]: 17.7%
- IC50 [4]: 68.2 µM
- IC50 [5]: 100 µM
- hemolysis at 500 µM [6]: 100%
- HC50 [7]: 100 µM
